A short description of data set [1]: Half life period of the compound. Format: ADME. The gist of the method: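 Half-life was calculated as ln2/koff (first-order decay). koff came from paired fluorescent-probe ligand exchange with recombinant human renin: 5.0×10^-8 M renin, 5.0×10^-7 M probe, pH 7.4 HEPES/octyl glucoside buffer, 37 °C, 5-min preincubation. The two curves were fitted simultaneously, with the probe rate constants held fixed.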

Data set [2] addresses T1, Renin (Homo sapiens) (UniProt P00797).
T1 sequence (whole entry): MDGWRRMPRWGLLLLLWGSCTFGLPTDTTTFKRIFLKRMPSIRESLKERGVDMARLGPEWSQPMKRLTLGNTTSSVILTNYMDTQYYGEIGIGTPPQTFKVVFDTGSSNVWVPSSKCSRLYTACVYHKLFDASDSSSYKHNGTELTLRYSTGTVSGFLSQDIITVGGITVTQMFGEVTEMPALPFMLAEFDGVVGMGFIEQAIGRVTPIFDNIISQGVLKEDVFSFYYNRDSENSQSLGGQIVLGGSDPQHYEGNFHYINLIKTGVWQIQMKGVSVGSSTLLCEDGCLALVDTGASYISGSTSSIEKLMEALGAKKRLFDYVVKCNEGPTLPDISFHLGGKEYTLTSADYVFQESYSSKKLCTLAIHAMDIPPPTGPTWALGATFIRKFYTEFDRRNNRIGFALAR
In words: (§1) Component […] rate constant by the compound against Renin was determined. Also on record: unit not given here.

The target of data set [3] is T1, Renin (Homo sapiens). The data set is described as §1.

As usually defined, the half-life is how long it takes for the measured level to halve. For `CC(C)C[C@H](O)[C@H](O)[C@H](CC1CCCCC1)NC(=O)[C@@H](CC(=O)N(CC(=O)N(C)CCN(C)C(=O)N1CCOCC1)[C@@H](C)c1ccccc1)Cc1csc(N)n1`, the half-life in data set [1] was 8.7 min. In addition, the Koff on Renin (Homo sapiens) [2] is 0.00133. Also, on Renin (Homo sapiens) [3], the k on is 5.43e+06 M⁻¹ s⁻¹.
On the same counts, the results for `CC(C)C[C@H](O)[C@H](O)[C@H](CC1CCCCC1)NC(=O)[C@@H](CC(=O)N(CC(=O)N(C)CCC(=O)N1CCOCC1)[C@@H](C)c1ccccc1)Cc1csc(N)n1` are 8.9 min, 0.0013 and 2e+06 M⁻¹ s⁻¹.
The corresponding values for `CC(C)C[C@H](O)[C@H](O)[C@H](CC1CCCCC1)NC(=O)[C@@H](CC(=O)N(CC(=O)N(C)CCc1ccccn1)[C@@H](C)c1ccccc1)Cc1csc(N)n1` are 8.6 min, 0.00135 and 6.68e+06 M⁻¹ s⁻¹.
Compound `COC1(CN(CC(=O)N(C)CCc2ccccn2)C(=O)C[C@@H](Cc2csc(N)n2)C(=O)N[C@@H](CC2CCCCC2)[C@@H](O)[C@@H](O)CC(C)C)CCCCC1` displayed a half-life in data set [1] of 6.6 min. The Koff on Renin (Homo sapiens) [2] came to 0.00175. In addition, the k on at Renin (Homo sapiens) [3] worked out at 2.28e+06 M⁻¹ s⁻¹.
The corresponding values for `CC(C)C[C@H](O)[C@H](O)[C@H](CC1CCCCC1)NC(=O)[C@@H](CC(=O)N(CC(=O)N(C)CCc1ccccn1)CC1(C)CCCCC1)Cc1csc(N)n1` are 20.3 min, 0.000569 and 1.22e+07 M⁻¹ s⁻¹.
The corresponding values for `CC(C)C[C@H](O)[C@H](O)[C@H](CC1CCCCC1)NC(=O)[C@@H](CC(=O)N(CC(=O)N(C)CCc1ccccn1)CC1CCCCC1)Cc1csc(N)n1` are 41.3 min, 0.00028 and 5.93e+06 M⁻¹ s⁻¹.
On the same counts, the results for `CC(C)C[C@H](O)[C@H](O)[C@H](CC1CCCCC1)NC(=O)[C@@H](CC(=O)N(CC(=O)N(C)CCN1CCOCC1)[C@@H](C)c1ccccc1)Cc1csc(N)n1` are 2.4 min, 0.00481 and 2.07e+06 M⁻¹ s⁻¹.
`CC(C)C[C@H](O)[C@H](O)[C@H](CC1CCCCC1)NC(=O)[C@@H](CC(=O)N(CC(=O)N(C)CCc1ccccn1)CC1CCCCCC1)Cc1csc(N)n1` showed a half-life in data set [1] of 49.4 min. On Renin (Homo sapiens) [2], the Koff turned out to be 0.000234. The compound also returned a k on on Renin (Homo sapiens) [3] of 8.63e+06 M⁻¹ s⁻¹.

These data come from ChEMBL document CHEMBL1128576, “Time-resolved ligand exchange reactions: kinetic models for competitive inhibitors with recombinant human renin” (J Med Chem, 1995).
